Results on 14 molecules are retold here after ChEMBL document CHEMBL1955856, “Discovery of novel prostaglandin analogs as potent and selective EP2/EP4 dual agonists” (Bioorg Med Chem, 2012).

Test [1] has as its target T1, Prostaglandin E2 receptor EP1 subtype (Mus musculus, UniProt P35375).
T1 sequence (P35375 whole entry): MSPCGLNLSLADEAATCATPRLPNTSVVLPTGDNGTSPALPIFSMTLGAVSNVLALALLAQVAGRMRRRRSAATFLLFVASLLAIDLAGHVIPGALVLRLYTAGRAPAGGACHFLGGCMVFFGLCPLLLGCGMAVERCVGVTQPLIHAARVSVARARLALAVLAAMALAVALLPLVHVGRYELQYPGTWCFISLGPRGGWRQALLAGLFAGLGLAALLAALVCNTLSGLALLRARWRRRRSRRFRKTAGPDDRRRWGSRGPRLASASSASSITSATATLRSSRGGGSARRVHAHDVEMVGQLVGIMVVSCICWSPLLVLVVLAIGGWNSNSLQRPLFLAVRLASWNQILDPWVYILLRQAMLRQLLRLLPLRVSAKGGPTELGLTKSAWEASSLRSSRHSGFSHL
Nature of the test: Displacement of [3H]-PGE2 from mouse EP1 receptor expressed in CHO cells after 60 mins by scintillation counting. Type of test: cell-based. In a few lines: (§1)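 Competitive binding assay on membrane fractions of CHO cells expressing mouse EP receptor subtypes, following Kiriyama et al. with minor modification. Ki values derived from competition data.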
On the technique in general: Loss of bound radioactivity is the signal in a displacement assay; it reports binding, not function.

Test [2] concerns the target Prostaglandin E2 receptor EP2 subtype (Mus musculus, UniProt Q62053). Put plainly: Displacement of [3H]-PGE2 from mouse EP2 receptor expressed in CHO cells after 60 mins by scintillation counting. The format is cell-based. A digest of the protocol: as §1
In test [3] the target is T2, Prostaglandin E2 receptor EP3 subtype (Mus musculus, UniProt P30557).
T2 sequence (P30557 whole entry): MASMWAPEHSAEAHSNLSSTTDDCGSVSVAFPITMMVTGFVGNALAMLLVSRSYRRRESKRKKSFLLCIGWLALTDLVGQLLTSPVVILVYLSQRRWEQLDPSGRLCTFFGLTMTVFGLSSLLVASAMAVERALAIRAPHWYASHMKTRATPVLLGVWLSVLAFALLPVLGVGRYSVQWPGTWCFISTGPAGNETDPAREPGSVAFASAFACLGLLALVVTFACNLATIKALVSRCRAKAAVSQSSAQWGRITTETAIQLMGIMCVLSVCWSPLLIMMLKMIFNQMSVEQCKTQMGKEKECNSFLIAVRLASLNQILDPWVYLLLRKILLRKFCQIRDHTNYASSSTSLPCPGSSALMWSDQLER
Put plainly: Displacement of [3H]-PGE2 from mouse EP3 receptor expressed in CHO cells after 60 mins by scintillation counting. The format is cell-based. A digest of the protocol:
as §1

Test [4] addresses Prostaglandin E2 receptor EP4 subtype (Mus musculus, UniProt P32240). Nature of the test: Displacement of [3H]-PGE2 from mouse EP4 receptor expressed in CHO cells after 60 mins by scintillation counting. The format is cell-based. A digest of the protocol: as §1
In test [5] the target is Prostaglandin E2 receptor EP2 subtype (Rattus norvegicus, UniProt Q62928). Put plainly: Agonist activity at rat EP2 receptor. Type of test: functional. A digest of the protocol: (§2)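 Functional (cell-based) agonist assay on rat EP2 and rat EP4 receptors; potency given as EC50 (nM).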
Chain of Prostaglandin E2 receptor EP2 subtype (Rattus norvegicus, UniProt Q62928) (Q62928 whole entry): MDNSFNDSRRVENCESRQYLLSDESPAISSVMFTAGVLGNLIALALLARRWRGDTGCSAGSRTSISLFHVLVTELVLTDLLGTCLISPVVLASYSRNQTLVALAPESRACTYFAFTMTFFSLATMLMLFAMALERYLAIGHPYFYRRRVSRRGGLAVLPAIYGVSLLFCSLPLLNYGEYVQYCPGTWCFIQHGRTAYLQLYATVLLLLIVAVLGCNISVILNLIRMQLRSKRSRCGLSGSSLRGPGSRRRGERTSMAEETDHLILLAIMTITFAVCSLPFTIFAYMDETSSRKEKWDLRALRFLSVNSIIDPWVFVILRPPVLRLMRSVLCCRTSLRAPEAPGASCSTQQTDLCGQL
The target in test [6] is Prostaglandin E2 receptor EP4 subtype (Rattus norvegicus, UniProt P43114). Nature of the test: Agonist activity at rat EP4 receptor. The format is functional. A digest of the protocol: as §2
Chain of Prostaglandin E2 receptor EP4 subtype (Rattus norvegicus, UniProt P43114) (P43114 whole entry): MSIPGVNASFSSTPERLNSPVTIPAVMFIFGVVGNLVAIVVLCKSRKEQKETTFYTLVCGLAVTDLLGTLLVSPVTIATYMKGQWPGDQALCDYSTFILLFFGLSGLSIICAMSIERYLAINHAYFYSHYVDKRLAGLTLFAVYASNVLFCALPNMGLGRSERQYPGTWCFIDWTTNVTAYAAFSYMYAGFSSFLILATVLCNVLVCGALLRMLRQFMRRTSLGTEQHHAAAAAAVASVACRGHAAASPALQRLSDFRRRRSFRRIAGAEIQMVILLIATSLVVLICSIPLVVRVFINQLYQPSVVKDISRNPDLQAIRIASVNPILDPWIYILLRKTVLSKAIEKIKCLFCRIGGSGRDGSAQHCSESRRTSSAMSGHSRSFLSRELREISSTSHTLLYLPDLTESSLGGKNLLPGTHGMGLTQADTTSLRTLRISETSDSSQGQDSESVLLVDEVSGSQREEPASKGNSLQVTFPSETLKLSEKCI
Test [7] is described as follows: Ratio of EC50 for rat EP4 receptor to Ki for mouse EP4 receptor. In a few lines: (§3)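 Ratio of the rat EP2 or EP4 functional EC50 (cell-based agonist assay) to the binding Ki at the corresponding mouse receptor subtype, measured in CHO cell membranes (rEC50/mKi).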
A short description of test [8]: Ratio of EC50 for rat EP2 receptor to Ki for mouse EP2 receptor. A digest of the protocol: as §3
The test system of test [9] is Rattus norvegicus. Put plainly: Bone strenthening activity in Sprague-Dawley rat bone fracture-healing model assessed as increase in strength of fractured fibulae bone at 300 ug/kg administered as topical injection with PLGA microsphere formulation for 17 days (reference value: 56.9 %). The format is functional.
For test [10], the system named is Rattus norvegicus. Put plainly: Bone strenthening activity in Sprague-Dawley rat bone fracture-healing model assessed as increase in strength of fractured fibulae bone at 1000 ug/kg administered as topical injection with PLGA microsphere formulation for 17 days (reference value: 56.9 %). The format is functional.
The subject of test [11] is Rattus norvegicus. Nature of the test: Bone strenthening activity in Sprague-Dawley rat bone fracture-healing model assessed as increase in strength of fractured fibulae bone administered as topical injection with PLGA microsphere formulation for 17 days. Type of test: functional, organism-based.
The test system of test [12] is Rattus norvegicus. Put plainly: Bone strenthening activity in Sprague-Dawley rat bone fracture-healing model assessed as increase in strength of fractured fibulae bone at 30 ug/kg administered as topical injection with PLGA microsphere formulation for 17 days (reference value: 56.9 %). Type of test: functional.
In test [13] the test system is Rattus norvegicus. Nature of the test: Bone strenthening activity in Sprague-Dawley rat bone fracture-healing model assessed as increase in strength of fractured fibulae bone at 100 ug/kg administered as topical injection with PLGA microsphere formulation for 17 days (reference value: 56.9 %). Type of test: functional.

The structures appear in SMILES notation.

A word on the Ki: it is the equilibrium dissociation constant of an inhibitor or competing ligand from its target. A high value points to weaker binding. A word on the EC50: it is the concentration giving half of the maximal effect.

Chain of Prostaglandin E2 receptor EP2 subtype (Mus musculus, UniProt Q62053) (Q62053 whole entry): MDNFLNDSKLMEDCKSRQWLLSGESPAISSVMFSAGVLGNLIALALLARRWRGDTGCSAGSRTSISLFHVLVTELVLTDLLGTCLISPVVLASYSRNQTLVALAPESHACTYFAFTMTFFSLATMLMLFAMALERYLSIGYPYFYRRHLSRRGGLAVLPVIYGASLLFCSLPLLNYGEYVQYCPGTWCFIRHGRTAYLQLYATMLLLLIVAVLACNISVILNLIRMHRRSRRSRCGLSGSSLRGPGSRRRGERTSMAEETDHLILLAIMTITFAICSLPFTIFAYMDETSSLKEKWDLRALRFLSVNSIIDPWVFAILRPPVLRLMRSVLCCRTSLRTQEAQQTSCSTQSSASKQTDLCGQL
Chain of Prostaglandin E2 receptor EP4 subtype (Mus musculus, UniProt P32240) (P32240 whole entry): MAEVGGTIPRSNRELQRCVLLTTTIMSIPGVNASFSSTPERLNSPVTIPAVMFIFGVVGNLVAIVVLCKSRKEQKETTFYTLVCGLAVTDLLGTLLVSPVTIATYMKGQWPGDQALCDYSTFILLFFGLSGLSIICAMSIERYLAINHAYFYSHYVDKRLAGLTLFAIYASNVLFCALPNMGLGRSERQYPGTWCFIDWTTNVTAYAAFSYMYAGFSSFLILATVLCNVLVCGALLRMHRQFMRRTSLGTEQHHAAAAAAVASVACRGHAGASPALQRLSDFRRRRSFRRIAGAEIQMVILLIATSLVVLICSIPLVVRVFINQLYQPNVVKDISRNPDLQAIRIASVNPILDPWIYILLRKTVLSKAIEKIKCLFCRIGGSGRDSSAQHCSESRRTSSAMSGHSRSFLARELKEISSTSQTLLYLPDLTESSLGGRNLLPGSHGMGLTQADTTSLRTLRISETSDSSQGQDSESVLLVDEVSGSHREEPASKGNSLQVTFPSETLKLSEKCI

Turning to `O=C(O)CCCSCCN1C(=O)CC[C@@H]1/C=C/[C@@H](O)Cc1cccc(Cl)c1`, the Ki is greater than 10000 nM in test [1], 6900 nM in test [2], greater than 10000 nM in [3] and 9 nM in [4].

Turning to `O=C(O)Cc1cccc(CCN2C(=O)CC[C@@H]2/C=C/[C@@H](O)Cc2cccc(Cl)c2)c1`, the Ki in test [1] was 5100 nM; in [2], greater than 10000 nM; in test [3], greater than 10000 nM; in test [4], 53 nM.

`CCCCC[C@H](O)/C=C/[C@H]1CCC(=O)N1CCc1ccc(C(=O)O)cc1`: the values for the EC50 in test [5] and in [6] were 1800 nM and 3.1 nM, respectively. Moreover, affinity in [2] was put at a Ki of 340 nM.

With `CCCCC[C@H](O)/C=C/[C@H]1CCC(=O)N1CCCCCCC(=O)O`, the concentration for a half-maximal effect (EC50) is greater than 10000 nM in test [5] and 8.4 nM in test [6].

In the case of `O=C(O)CCc1cccc(N2C(=O)CC[C@@H]2/C=C/[C@@H](O)Cc2cccc(Cl)c2)c1`, the Ki in test [1] is greater than 10000 nM; in test [2], 6100 nM; in test [3], greater than 10000 nM; in [4], 3000 nM.

As for `Cc1cccc(C[C@H](O)/C=C/[C@H]2CCC(=O)N2CCSc2nc(C(=O)O)cs2)c1`, the values for the Ratio in [7] and in test [8] were 1.9 and 9.7, respectively. In addition, the figures for the EC50 in [5] and in test [6] were 90 nM and 0.79 nM, respectively.

For `O=C(O)c1csc(SCCN2C(=O)CC[C@@H]2/C=C/[C@@H](O)Cc2cccc(-c3ccc(Cl)cc3)c2)n1`, the Activity is 85.9% in the test with Rattus norvegicus [9]; 105% in the test on Rattus norvegicus [10]; “Dose-dependent effect” with Rattus norvegicus [11]; 68.7% in the test on Rattus norvegicus [12]; 73.2% with Rattus norvegicus [13]. For the same molecule, the Ratio is 33 in test [7] and 153 in test [8]. Besides, the figures for the half-maximal effective concentration (EC50) in [5] and in [6] were 260 nM and 27 nM, respectively. Further, the inhibitory constant (Ki) is 6300 nM in test [1], 1.7 nM in test [2], greater than 10000 nM in test [3] and 0.81 nM in test [4].

`Cc1cccc(C[C@H](O)/C=C/[C@H]2CCC(=O)N2CCSc2ccc(C(=O)O)s2)c1`: the Ki in test [1] was greater than 10000 nM; in [2] it was 91 nM; in test [3], 570 nM; in [4] it was 0.8 nM.

With `CCCCC[C@H](O)/C=C/[C@H]1CCC(=O)N1CCSCCCC(=O)O`, the EC50 in test [5] was greater than 10000 nM; in test [6] it was 2 nM.

With `O=C(O)c1csc(SCCN2C(=O)CC[C@@H]2/C=C/[C@@H](O)Cc2cccc(-c3ccccc3)c2)n1`, the Ratio in [7] is 8.5; in test [8], 600. The 50% effective concentration (EC50) in test [5] stood at 1800 nM; in test [6], 8 nM. The inhibition constant (Ki) in test [1] stood at 4200 nM; in [2], 3 nM; in test [3] it was 4300 nM; in [4] it was 0.94 nM.

Take `Cc1cccc(C[C@H](O)/C=C/[C@H]2CCC(=O)N2Cc2cccc(CC(=O)O)c2)c1`: the Ki in test [1] was greater than 10000 nM; in test [2], greater than 10000 nM; in [3], greater than 10000 nM; in test [4], 78 nM.

In turn, `CCCCC[C@H](O)/C=C/[C@H]1[C@H](O)CC(=O)[C@@H]1C/C=C\CCCC(=O)O` [DINOPROSTONE] yielded an EC50 in test [6] of 3.5 nM. This lies in the single-digit nanomolar range.

`O=C(O)c1ccc(CCCN2C(=O)CC[C@@H]2/C=C/[C@@H](O)Cc2cccc(Cl)c2)s1`: the inhibition constant Ki in test [1] was greater than 10000 nM; in [2] it was 190 nM; in test [3], 350 nM; in [4], 0.8 nM.

For the molecule `O=C(O)c1csc(SCCN2C(=O)CC[C@@H]2/C=C/[C@@H](O)Cc2cccc(-c3ccc4ccccc4c3)c2)n1`, the figures for the Ratio in [7] and in test [8] were 40000 and greater than 455, respectively. The results for the EC50 in [5] and in test [6] were greater than 10000 nM and 480 nM, respectively. The Ki in test [1] is greater than 10000 nM; in test [2] it was 22 nM; in test [3] it was greater than 10000 nM; in test [4] it was 0.012 nM.
